Our source for the Ki and IC50 values is ChEMBL document CHEMBL1132657, “CoMFA study of novel phenyl ring-substituted 3alpha-(diphenylmethoxy)tropane analogues at the dopamine transporter” (J Med Chem, 1999).

Assay [1] deals with T1, Sodium-dependent dopamine transporter (Rattus norvegicus, UniProt P23977). Briefly: Displacement of [3H]WIN-35428 binding to the dopamine transporter in rat caudate putamen tissue. The class given is tissue-based.
Assay [2] concerns the target T1, Sodium-dependent dopamine transporter. Description: Inhibition of [3H]dopamine uptake in rat caudate putamen tissue. Format: functional, tissue-based. The procedure, abridged:
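Rat caudate putamen chopped into 225 µm slices, in oxygenated Krebs-HEPES at 37 °C. Stopped with ice-cold buffer and filtered; accumulated label extracted in methanol/HCl and counted by scintillation. Specific uptake; IC50 by linear regression on the linear portion of the concentration–response curve.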

Molecules are shown by their SMILES.

T1 sequence (P23977 whole entry): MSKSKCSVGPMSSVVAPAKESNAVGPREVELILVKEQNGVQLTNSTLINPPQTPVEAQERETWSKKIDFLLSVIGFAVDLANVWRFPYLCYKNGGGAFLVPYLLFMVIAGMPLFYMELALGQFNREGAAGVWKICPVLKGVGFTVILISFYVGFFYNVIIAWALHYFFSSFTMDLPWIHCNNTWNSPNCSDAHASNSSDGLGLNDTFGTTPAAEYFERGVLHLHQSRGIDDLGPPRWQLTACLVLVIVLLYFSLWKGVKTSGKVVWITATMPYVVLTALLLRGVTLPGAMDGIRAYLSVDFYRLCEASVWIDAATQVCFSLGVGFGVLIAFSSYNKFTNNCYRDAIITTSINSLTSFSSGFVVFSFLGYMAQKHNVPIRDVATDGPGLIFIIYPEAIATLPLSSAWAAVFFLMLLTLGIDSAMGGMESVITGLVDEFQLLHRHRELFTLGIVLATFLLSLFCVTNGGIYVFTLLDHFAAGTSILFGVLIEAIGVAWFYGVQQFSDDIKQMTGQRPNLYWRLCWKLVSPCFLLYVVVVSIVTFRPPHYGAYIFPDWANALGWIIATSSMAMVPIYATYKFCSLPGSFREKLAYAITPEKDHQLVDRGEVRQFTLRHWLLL

In assay [1], `CN1[C@@H]2CC[C@H]1C[C@@H](OC(c1ccccc1)c1ccc(F)c(F)c1)C2` (stereo not given in full) registered an inhibition constant Ki of 27.9 nM. The IC50 in assay [2] was determined as 181 nM.

The compound `CN1[C@@H]2CC[C@H]1C[C@@H](OC(c1ccc(F)cc1)c1cccc(Cl)c1)C2` (stereo not given in full) displayed a Ki in assay [1] of 23.4 nM. This compound also had an IC50 in assay [2] of 123 nM. On to `Cc1cccc(C(O[C@H]2C[C@H]3CC[C@@H](C2)N3C)c2ccc(F)cc2)c1` (stereo not given in full), for which the inhibition constant Ki in assay [1] came to 30.9 nM. For the same compound, in assay [2], 108 nM corresponded to half-maximal inhibition (IC50).

As to `CN1[C@@H]2CC[C@H]1C[C@@H](OC(c1ccccc1)c1cccc(Br)c1)C2` (stereo not given in full), in assay [1], the affinity corresponds to a Ki of 27 nM. In assay [2], this compound gave an IC50 of 104 nM. In assay [1], `CN1[C@@H]2CC[C@H]1C[C@@H](OC(c1ccc(F)cc1)c1cccc(Br)c1)C2` (stereo not given in full) came in with a Ki of 38.2 nM. This compound yielded an IC50 in assay [2] of 179 nM.

`Cc1cccc(C(O[C@H]2C[C@H]3CC[C@@H](C2)N3C)c2ccccc2)c1` (stereo not given in full): the Ki in assay [1] was found to be 78 nM. In assay [2], the IC50 was 226 nM. The corresponding values for `CN1[C@@H]2CC[C@H]1C[C@@H](OC(c1ccccc1)c1cccc([N+](=O)[O-])c1)C2` (stereo not given in full) are 187 nM and 795 nM. In assay [2], `CN1[C@@H]2CC[C@H]1C[C@@H](OC(c1ccc(F)cc1)c1cccc(F)c1)C2` (stereo not given in full) had an IC50 of 139 nM. `CN1[C@@H]2CC[C@H]1C[C@@H](OC(c1ccc(F)cc1)c1ccc(Br)cc1)C2` (stereo not given in full): in assay [1], the Ki is 15.2 nM. Also, the IC50 in assay [2] was determined as 27.2 nM. On to `CN1[C@@H]2CC[C@H]1C[C@@H](OC(c1ccccc1)c1ccccc1Cl)C2` (stereo not given in full), for which the IC50 in assay [2] came to 977 nM. In assay [1], `CN1[C@@H]2CC[C@H]1C[C@@H](OC(c1ccc(F)cc1)c1cccc(C(F)(F)F)c1)C2` (stereo not given in full) had a Ki of 88.1 nM. In addition, inhibition in assay [2] was half-maximal at 182 nM (IC50).
